Compound activity deposited in PubChem BioAssay by several laboratories.
Calb FLC = affects C. albicans growth with fluconazole; C. albicans CaCi-2 (fluconazole-resistant clinical isolate) + fluconazole, Alamar Blue growth, 48 h; growth inhibition, % (no concentration beside the values); 0.57% of 300,000 active;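 active = growth inhibition above about 58% in most replicates, limit read from the data, passing the limit was not always enough; inconclusive = exactly half the replicates above a set limit; inactive = most replicates below a set limit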;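 note: all wells also contain fluconazole at 8 µg/ml as a sub-toxic cotreatment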
Mdm2 MdmX PPI = human Mdm2/MdmX binding inhibition; AID 485346; SaOS-2 split-luciferase Mdm2/MdmX complementation, luminescence; 3% of 330,000 active; inhibition, % at 8 µM;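 active = inhibition of at least 50% at 8 µM in the primary screen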
Target sequence (O15151 whole entry, looked up): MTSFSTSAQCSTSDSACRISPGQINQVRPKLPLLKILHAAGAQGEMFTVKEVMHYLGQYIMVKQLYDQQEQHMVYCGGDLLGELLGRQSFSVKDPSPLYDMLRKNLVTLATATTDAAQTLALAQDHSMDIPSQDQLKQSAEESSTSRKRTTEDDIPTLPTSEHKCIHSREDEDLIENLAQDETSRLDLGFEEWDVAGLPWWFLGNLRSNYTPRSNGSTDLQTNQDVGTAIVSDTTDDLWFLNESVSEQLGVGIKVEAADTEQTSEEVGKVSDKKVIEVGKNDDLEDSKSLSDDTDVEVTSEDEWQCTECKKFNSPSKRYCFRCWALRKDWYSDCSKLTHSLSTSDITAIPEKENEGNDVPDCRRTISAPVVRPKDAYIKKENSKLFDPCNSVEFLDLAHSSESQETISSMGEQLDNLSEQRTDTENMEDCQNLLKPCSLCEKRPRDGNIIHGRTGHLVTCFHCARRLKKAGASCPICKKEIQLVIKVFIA
Target sequence (Q00987 whole entry, looked up): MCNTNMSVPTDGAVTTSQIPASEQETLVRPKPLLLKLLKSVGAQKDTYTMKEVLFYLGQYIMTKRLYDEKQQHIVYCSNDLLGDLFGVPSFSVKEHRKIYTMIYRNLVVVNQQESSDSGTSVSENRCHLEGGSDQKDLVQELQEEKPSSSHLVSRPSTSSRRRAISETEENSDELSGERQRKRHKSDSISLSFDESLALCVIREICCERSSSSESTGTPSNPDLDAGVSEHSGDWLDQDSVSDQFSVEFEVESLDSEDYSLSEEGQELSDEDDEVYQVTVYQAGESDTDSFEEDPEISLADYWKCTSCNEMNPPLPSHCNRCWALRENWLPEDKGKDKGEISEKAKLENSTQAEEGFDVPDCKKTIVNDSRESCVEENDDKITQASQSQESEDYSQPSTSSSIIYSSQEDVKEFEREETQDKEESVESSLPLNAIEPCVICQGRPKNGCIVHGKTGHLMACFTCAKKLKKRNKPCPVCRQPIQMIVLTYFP
Beta cell apopt = blocks beta cell apoptosis. INS-1E cytokine-induced death, ATP luminescence, 48 h; percent of positive-control rescue, neutral wells zero. protection from apoptosis, % (concentration not given with the values). 0.8% of 300,000 active. AID 435005;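 active = Every replicate reaches about 75%, or at least half do and their mean reaches it too, limit read from the data; inconclusive = At least half of replicates reach the limit but their mean does not; inactive = Under half of replicates reach the limit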;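 note: higher means more ATP so stronger rescue from cytokine killing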
NLRP3 yeast inh = blocks the NALP3 inflammasome reconstituted in yeast | Yeast reconstituted NLRP3/ASC/caspase-1, beta-gal luminescence, 24 h | inhibition, % at 10 µM | 0.39% of 330,000 active;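 active = inhibition of 50% or more; inactive = inhibition below 50%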
CSC inhib = blocks cancer stem cells; cancer stem cell-like cells viability, luminescence; inhibition, % at 7.5 µM; 1.1% of 300,000 active; in the data active = inhibition above about 75%; inconclusive = no clear call, values can overlap the other calls; tested in HMLE shEcad cells
T cruzi repl = T. cruzi replication inhibition; T. cruzi beta-gal in NIH3T3, luminescence, 90 h; 1.4% of 300,000 active; AID 1885; inhibition, % (no concentration beside the values);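 active = mean inhibition across valid replicates above about 55%, limit read from the data; inconclusive = mean below that limit but half or more replicates reach it; inactive = mean below it, under half of replicates reach it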;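 note: signal also drops with host cell toxicity which is not excluded here; higher percent means less beta-gal luminescence so fewer parasites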
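Assay system: NIH/3T3 host cells with β-galactosidase reporter T. cruzi; input: 5,000 host fibroblasts per well; compound: single 50 nL compound addition per well in DMSO; timing: ≥90 h infection period, 3 h prior cell attachment; measured by: GalScreen β-gal luminescence, detergent lysis, 60 min; evaluation: percent inhibition of parasite-derived β-gal signal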
Mdm2-MdmX conf = human Mdm2/MdmX binding inhibition, confirmed | 55% of 10,000 active | shares compounds with Mdm2 MdmX PPI | AID 489028 | inhibition, % at 8 µM | luminescent assay; in the data active = inhibition above about 40%
Full FLuc ctr = inhibits full-length luciferase, flagging false Mdm2/MdmX hits. shares compounds with Mdm2 MdmX PPI. SaOS-2 full-length luciferase counterscreen, luminescence. inhibition, % at 8 µM. 77% of 6,200 active. AID 504607;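 active = mean inhibition at 8 µM reaching about 37%, which flags the compound as non-specific, limit read from the data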;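 note: p53-null SaOS-2 cells with luciferase driven by a doxycycline-inducible promoter; compound on cells about two nights before reading with doxycycline added after day one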
Numbers stand for hits; 0 = inactive; ? = inconclusive; - = not tested or not shown. An excerpt weighted towards active compounds, which were near 5.3% of everything screened.

SMILES | Calb FLC | Mdm2 MdmX PPI | Beta cell apopt | NLRP3 yeast inh | CSC inhib | T cruzi repl | Mdm2-MdmX conf | others
COc1ccc(-c2nc3c(c(SCC(=O)Nc4cccc(O)c4)n2)Cc2c(CO)cnc(C)c2O3)cc1 | 0 | 0 | 0 | 0 | 0 | 0 | -
O=C(Nc1cccc(NC(=O)c2cccnc2)c1)c1ccccc1 | 0 | 0 | 0 | 0 | 0 | 0 | -
CCN1CCN(Cc2ccc(NC(=O)c3cc(NC(=O)c4cnn(-c5ccccc5)c4N)cc(OC)c3)cc2C(F)(F)F)CC1 | 0 | 53 | 109 | 0 | 131 | 0 | 0
CCOC(=O)c1cnc(Nc2nc3ccccc3o2)nc1C | 0 | 57 | 0 | 0 | 0 | 0 | 58 | Full FLuc ctr=44
Cc1[nH]n(-c2ccccc2)c(=O)c1/C=N/Nc1nncc(-c2ccccc2)n1 | 104.5 | 88.0 | 91.1 | 0 | 110.4 | 69.9 | 86.3 | Full FLuc ctr=54.7
C[C@H]1CN([C@@H](C)CO)C(=O)c2cccc(NC(=O)Nc3ccc(C(F)(F)F)cc3)c2O[C@@H]1CN(C)Cc1ccc(Cl)c(Cl)c1 | - | 72.3 | 0 | 0 | - | - | 49.3 | Full FLuc ctr=75.5
O=C(CNC(=O)c1cccc(Br)c1)N/N=C/c1cccs1 | 0 | 0 | 0 | 0 | 0 | 0 | -
O=C(N/N=C/c1ccsc1)c1cc(-c2ccncc2)nc2ccccc12 | 0 | 52 | 0 | 0 | 0 | 0 | 0 | Full FLuc ctr=66
Cc1sc2ncnc(N3CCC(C)CC3)c2c1C | 0 | 0 | 0 | 0 | 0 | 0 | -
CCOc1ccc(CCNC(=O)c2ccccc2OCc2c(C)noc2C)cc1OCC | 0 | 0 | - | 0 | 0 | 0 | -
CCN(CC)c1ccc(C(=O)n2cnc3ccccc32)cc1 | 0 | 0 | 0 | 0 | 0 | 0 | -
COc1cc(C(=O)O/N=C(\N)c2ccccn2)cc(OC)c1OC | 0 | 67 | 0 | 0 | 0 | 0 | 0
Nc1c(C(=O)c2ccccc2O)cnn1-c1ccc(S(=O)(=O)N2CCOCC2)cc1[N+](=O)[O-] | 0 | 70.2 | 0 | 0 | 0 | 0 | 0
COc1ccc(S(=O)(=O)N2c3ccccc3OCC2C(C)(C)C)cc1 (centres undefined) | 0 | 57.8 | - | 0 | 0 | 0 | 47.1 | Full FLuc ctr=45.0
O=C(CCCCn1c(=O)[nH]c2ccccc2c1=O)NC1CCN(Cc2ccccc2)CC1 | 0 | 0 | 0 | 0 | 0 | 0 | -
O=C(NCc1cccs1)C1CCN(c2ccc(S(=O)(=O)N3CCOCC3)cc2Cl)CC1 | 0 | 63 | 0 | 0 | 0 | 0 | 43 | Full FLuc ctr=91
CCOc1ccc2c(c1)C(C)=CC(C)(C)N2S(=O)(=O)c1ccc(NC(C)=O)cc1 | ? | 62 | 0 | 0 | 0 | 55 | 58 | Full FLuc ctr=113
CCC1=Nc2cc(C(=O)O)ccc2Sc2ccc(Cl)cc21 | 0 | 0 | 0 | 0 | 0 | 0 | -
NC(=O)c1c(NC(=O)c2ccc([N+](=O)[O-])o2)sc2c1CCCC2 | 0 | 0 | 0 | 0 | 0 | 0 | -
O=C(Nc1ccc(Oc2c(F)c(F)c(F)c(F)c2F)cc1)OC1CCN2Cc3ccccc3N=C12 (centres undefined) | 0 | 68 | 0 | 0 | 104 | 0 | 0
CCCCn1c(=O)[nH]c(=O)c2c1nc(-c1ccc(OC)c(Br)c1)n2CC(C)C | 0 | 0 | 0 | 0 | 0 | 0 | -
CCN1CCN(CCNC(=O)c2ccc3nc(-c4cccc(C)c4)c(-c4cccc(C)c4)nc3c2)CC1 | 0 | 100 | 0 | 0 | 0 | 0 | 59 | Full FLuc ctr=0
Cc1ccc(Cl)cc1N1CCN(C(=O)Cc2csc(Nc3nc(=S)[nH]c4ccccc34)n2)CC1 | 0 | 55 | 0 | 0 | 0 | 0 | 0
CC(=O)NC1=NN(C(C)=O)C(C)(c2cccs2)S1 (centres undefined) | 0 | 55 | 0 | 0 | 0 | 0 | 42 | Full FLuc ctr=52
CC1CCN(CC2C(=O)O[C@@H]3C[C@@]4(C)CCC[C@H](C)C4=C[C@H]23)CC(C)(C)C1 (some centres undefined) | 0 | 65 | 0 | 0 | 0 | 0 | 43 | Full FLuc ctr=44
SMILES | Calb FLC | Mdm2 MdmX PPI | Beta cell apopt | NLRP3 yeast inh | CSC inhib | T cruzi repl | Mdm2-MdmX conf | others
O=Nc1c(O)n(Cc2ccc(Cl)cc2)c2ccccc12 | 0 | 51 | 0 | 0 | 0 | 0 | 0
Cn1c(CNC(=O)CNC(=O)Cc2ccccc2)cc(=O)n(C)c1=O | 0 | 0 | 0 | 0 | 0 | 0 | -
COc1cccc(/C=N/n2c(N)c(S(=O)(=O)c3cccs3)c3nc4ccccc4nc32)c1OC | 0 | 83 | 0 | 0 | 0 | 0 | 0
Cc1cccn2c(=O)c(/C=C(\C#N)C(N)=O)c(Oc3ccccc3)nc12 | 0 | 0 | 0 | 0 | 0 | 0 | -
CC(=O)c1sc(N/N=C\c2ccc(N(C)C)cc2)nc1C | 0 | 0 | 0 | 0 | 0 | 0 | -
C=CCN1C(=O)C(O)(CC(=O)c2ccco2)c2cc(Br)ccc21 (centres undefined) | 0 | 58.9 | 0 | 0 | 0 | 0 | 0
COc1cccc(NC(=O)CN(C)C(=O)c2cc(-c3cccc(Br)c3)nc3ccccc23)c1 | 0 | 69.8 | 0 | 0 | 0 | 0 | 0
Cn1c(SCc2nn[nH]n2)nc2c1c(=O)n(Cc1ccccc1Cl)c(=O)n2C | ? | 0 | 0 | 0 | 0 | 0 | -
CCC(=O)Nc1cc(-c2nn(C)c(=O)c3ccccc23)ccc1OC | 0 | 0 | 0 | 0 | - | 0 | -
CCc1ccc(CNC(=O)C2CCCN(S(=O)(=O)N3CC(C)CC(C)C3)C2)cc1 (centres undefined) | 0 | 0 | 0 | 0 | 0 | 0 | -
COc1ccc(OCC(=O)Nc2cc3oc4ccccc4c3cc2OC)cc1 | 0 | 93.2 | 0 | 0 | 0 | 0 | 67.2 | Full FLuc ctr=88.5
O=C(c1cc(C2CC2)nn1-c1ccccc1)N1CCN(c2ncc(C(F)(F)F)cc2Cl)CC1 | - | 0 | 0 | 0 | - | - | -
COC(=O)c1ccccc1S(=O)(=O)C(C)(C)C | 0 | 0 | 0 | 0 | 0 | 0 | -
Cc1ccc(OCC(=O)N/N=C/c2cc([N+](=O)[O-])ccc2N2CCCCC2)cc1 | 0 | 0 | 0 | 0 | 0 | 0 | -
CC(=O)/C=C1/C(=O)Nc2ccccc21 | 0 | 0 | 0 | 0 | 0 | 0 | -
COc1ccccc1/C=N/NC(=O)c1cc2c(OC)c(OC)ccc2[nH]1 | 0 | 0 | 0 | 0 | 0 | 0 | -
C=C(C)C(=O)N1CC2(CC(c3cccc(NC(=O)/C=C\C=C/C)c3)=NO2)C[C@H]1C(N)=O (some centres undefined) | 0 | 0 | 0 | 0 | 0 | 0 | -
Cc1cccc(-n2ncc3c(NCc4ccccc4)ncnc32)c1 | 0 | 0 | 0 | 0 | 0 | 0 | -
CC(C)(C)c1ccc(-n2nc(C#N)c(Cl)cc2=O)cc1 | 86 | 100 | - | 0 | - | 66 | 100 | Full FLuc ctr=0
O=C(Nc1nc2c(s1)COc1ccccc1-2)c1cccs1 | 0 | 0 | 0 | 0 | 0 | 0 | -
COC(=O)COc1ccc(/C=C2/SC(=O)N(CC(=O)N3CCCC3)C2=O)cc1Br | 0 | 56.0 | - | 0 | 0 | 0 | 0
O=C(N/N=C/c1cccs1)c1cncc(Br)c1 | 0 | 0 | 0 | 0 | 0 | 0 | -
Nc1c(C(=O)NC2CCCC2)c2nc3ccccc3nc2n1N | 0 | 0 | - | 0 | 0 | 0 | -
CCc1c(O)nc(SCC(=O)Nc2ccccc2OC)n(-c2ccccc2C)c1=O | 0 | 0 | 0 | 0 | 0 | 0 | -
C=CCn1c(SCc2c(C)noc2C)nc2ccccc2c1=O | 0 | 58 | 0 | 0 | ? | 0 | 60 | Full FLuc ctr=66
